From ChEMBL document CHEMBL1143823, “Addition of a C-terminal cysteine improves the anti-herpes simplex virus activity of a peptide containing the human immunodeficiency virus type 1 TAT protein transduction domain” (Antimicrob Agents Chemother, 2007)
The source made the active and inactive calls. The rule behind the calls is not given here.

Assays:
Human alphaherpesvirus 1 [1] = assay: Inhibition of HSV1 entry in african green monkey Vero cells assessed as beta-galactosidase activity for 1 hr at 37 degC; type: functional, organism-based; details: Human alphaherpesvirus 1, Vero
How it was run: (§1)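 HSV-1 hrR3 (MOI 0.02–0.03) adsorbed to precooled Vero cells 1 h at 4°C and rinsed. Peptide added at 4°C, shifted to 37°C for 1 h of entry. Peptide rinsed off; pH 3 citrate 60 s. Lysis at 6 h, initial β-galactosidase rate (CPR-Gal, 570 nm) relative to mock, minus cycloheximide background; triplicates.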

Vero = assay: Cytotoxicity against african green monkey Vero cells by trypan blue exclusion assay; type: cell-based; details: chlorocebus sabaeus
How it was run: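 Viability by trypan blue exclusion in Vero cells after peptide exposure.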

Human alphaherpesvirus 1 [2] = assay: Antiviral activity against HSV1 in african green monkey Vero cells assessed as resistance to viral infection after 1 hr at 37 degC; type: functional, organism-based; details: Human alphaherpesvirus 1, Vero
How it was run: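 Vero monolayers exposed to peptide 1 h at 37°C, rinsed three times, infected with hrR3 (MOI 0.01) 1 h at 37°C without peptide. pH 3 citrate inactivates extracellular virus; lysate β-galactosidase (CPR-Gal, 570 nm) read 6 h later. EC50 from dose-response, triplicates per concentration.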

Human alphaherpesvirus 1 [3] = assay: Antiviral activity against HSV1 in african green monkey Vero cells assessed as viral inactivation after 1 hr at 37 degC; type: functional, organism-based; details: Human alphaherpesvirus 1, Vero
How it was run: (§2)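 hrR3 virions (1×10^6–6×10^6 PFU/ml) in serum-free DMEM incubated with peptide 1 h at 37°C. Free peptide removed by 1,000-fold dilution or by pelleting at 14,000 × g. Infectivity then titrated on Vero cells in triplicate by lysate β-galactosidase or X-Gal staining. EC50 from dose-response curves.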

Human alphaherpesvirus 1 [4] = assay: Inhibition of HSV1 entry in african green monkey Vero cells assessed as beta-galactosidase activity relative to control […]; type: functional, organism-based; details: Human alphaherpesvirus 1, Vero; how it was run: as §1
Human alphaherpesvirus 1 [5] = assay: Inactivation of HSV1 in african green monkey Vero cells assessed as beta-galactosidase activity upto 200 uM at 37 degC; type: functional, organism-based; how it was run: as §2
Human alphaherpesvirus 1 [6] = assay: Antiviral activity against HSV1 assessed as Inhibition of VP16 nuclear translocation in african green monkey Vero cells at 50 uM after 1 hr at 4 degC; type: functional; design: scale not given: the % may be the effect or the level left
How it was run: (§3)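 Vero cells on poly-L-lysine coverslips; HSV-1 adsorbed 80 min at 4°C (MOI 10). Peptide at 50 μM present for the last 20 min of adsorption and through the 1 h 37°C entry period, or virus pretreated with 300 μM for 1 h at 37°C and then diluted. Cells fixed, anti-VP16 immunofluorescence, 50 cells per group scored for nuclear VP16.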

Human alphaherpesvirus 1 [7] = assay: Antiviral activity against HSV1 assessed as Inhibition of VP16 nuclear translocation in african green monkey Vero cells at 300 uM after 1 hr at 37 degC; type: functional; design: scale not given: the % may be the effect or the level left; how it was run: as §3
Human alphaherpesvirus 1 [8] = assay: Inhibition of HSV1 attachment in african green monkey Vero cells at 100 uM at 37 degC; type: functional; details: Human alphaherpesvirus 1, Vero
Human alphaherpesvirus 1 [9] = assay: Inhibition of HSV1 hrR3S syncytium formation in african green monkey Vero cells assessed as reduction of beta-galactosidase activity at 100 uM; type: functional; design: scale not given: the % may be the effect or the level left
How it was run: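 Confluent Vero (2.0 × 10^5 cells/well) infected with syncytial hrR3S (MOI 0.02 to 0.05) 1 to 2 h at 37°C, rinsed, then held up to 24 h at 37°C in carbonate-buffered serum DMEM with neutralizing anti-HSV-1 antibody (50-fold dilution) ± peptide. Fusion read as initial β-galactosidase rate in NP-40 lysates with CPR-Gal at 570 nm.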

Human alphaherpesvirus 1 [10] = assay: Inhibition of HSV1 entry in african green monkey Vero cells assessed as beta-galactosidase activity at 30 uM at 33 degC after 40 mins; type: functional, organism-based
How it was run: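 Vero cells on strip-well plates with hrR3 adsorbed 1 h at 4°C; entry started by floating the plate at 33°C. Peptide added just before the shift or 35 min after, returning to 33°C at 40 min. At set times, external virus inactivated with pH 3 citrate. Lysed 6 h later; β-galactosidase initial rate read against mock-treated controls, triplicate.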

Human alphaherpesvirus 2 [11] = assay: Antiviral activity against HSV2 333 assessed by plaque reduction assay; type: functional, organism-based
How it was run: (§4)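 Plaque reduction on Vero monolayers with HSV-2 strain 333, 150 PFU/well adsorbed 1 h at 4°C. Peptide added at 4°C, shift to 37°C 10 min later; alternatively cells pretreated 1 h at 4°C with peptide and rinsed before virus. Extracellular virus inactivated; 2% methylcellulose overlay for 2.5 days; crystal violet plaque counts.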

Human alphaherpesvirus 2 [12] = assay: Antiviral activity against HSV2 333 assessed as resistance against viral infection; type: functional, organism-based
Human alphaherpesvirus 1 [13] = assay: Antiviral activity against HSV1 hrR3S infected african green monkey Vero cells assessed as inhibition of viral cell-cell spread at 100 uM; type: functional, organism-based
How it was run: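 Vero cells infected with syncytial hrR3S (MOI 0.02–0.05) for 1–2 h at 37°C, then held up to 24 h at 37°C with 50-fold diluted neutralizing anti-HSV-1 antibody ± peptide. Syncytia viewed by X-Gal staining; fusion quantified as initial rate of lysate β-galactosidase.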

Human alphaherpesvirus 2 [14] = assay: Antiviral activity against HSV2 333 pretreated for 1 hr before viral infection at 4 degC by plaque reduction assay; type: functional, organism-based; how it was run: as §4

SMILES | EC50 (Human alphaherpesvirus 1 [1]) [µM] | Activity (Vero) | EC50 (Human alphaherpesvirus 1 [2]) [µM] | EC50 (Human alphaherpesvirus 1 [3]) [µM] | also measured
N=C(N)NCCC[C@H](NC(=O)CNC(=O)CCCCCNC(=O)CCCC[C@@H]1SC[C@@H]2NC(=O)N[C@@H]21)C(=O)N[C@@H](CCCCN)C(=O)N[C@@H](CCCCN)C(=O)N[C@@H](CCCNC(=N)N)C(=O)N[C@@H](CCCNC(=N)N)C(=O)N[C@@H](CCC(N)=O)C(=O)N[C@@H](CCCNC(=N)N)C(=O)N[C@@H](CCCNC(=N)N)C(=O)N[C@@H](CCCNC(=N)N)C(=O)N[C@@H](CS)C(N)=O | 5.7 | Non-toxic |  |  | 
N=C(N)NCCC[C@@H](NC(=O)CN)C(=O)N[C@H](CCCCN)C(=O)N[C@H](CCCCN)C(=O)N[C@H](CCCNC(=N)N)C(=O)N[C@H](CCCNC(=N)N)C(=O)N[C@H](CCC(N)=O)C(=O)N[C@H](CCCNC(=N)N)C(=O)N[C@H](CCCNC(=N)N)C(=O)N[C@H](CCCNC(=N)N)C(=O)N1CCC[C@@H]1C(N)=O | 0.7 | Non-toxic | > 1200 | 1050 | EC50 (Human alphaherpesvirus 1 [4]): 0.3 µM
N=C(N)NCCC[C@H](NC(=O)CN)C(=O)N[C@@H](CCCCN)C(=O)N[C@@H](CCCCN)C(=O)N[C@@H](CCCNC(=N)N)C(=O)N[C@@H](CCCNC(=N)N)C(=O)N[C@@H](CCC(N)=O)C(=O)N[C@@H](CCCNC(=N)N)C(=O)N[C@@H](CCCNC(=N)N)C(=O)N[C@@H](CCCNC(=N)N)C(=O)N[C@@H](CS)C(=O)O | 3.1 | Non-toxic | 3.3 | 96 | Activity (Human alphaherpesvirus 1 [5]): Active; Activity (Human alphaherpesvirus 1 [6]): 6%; Activity (Human alphaherpesvirus 1 [7]): 2.5%
N=C(N)NCCC[C@@H](NC(=O)CN)C(=O)N[C@H](CCCCN)C(=O)N[C@H](CCCCN)C(=O)N[C@H](CCCNC(=N)N)C(=O)N[C@H](CCCNC(=N)N)C(=O)N[C@H](CCC(N)=O)C(=O)N[C@H](CCCNC(=N)N)C(=O)N[C@H](CCCNC(=N)N)C(=O)N[C@H](CCCNC(=N)N)C(=O)N[C@H](CSSC[C@@H](NC(=O)[C@@H](CCCNC(=N)N)NC(=O)[C@@H](CCCNC(=N)N)NC(=O)[C@@H](CCCNC(=N)N)NC(=O)[C@@H](CCC(N)=O)NC(=O)[C@@H](CCCNC(=N)N)NC(=O)[C@@H](CCCNC(=N)N)NC(=O)[C@@H](CCCCN)NC(=O)[C@@H](CCCCN)NC(=O)[C@@H](CCCNC(=N)N)NC(=O)CN)C(N)=O)C(N)=O | 0.6 | Non-toxic | 0.4 | 34 | 
CCCC[C@H](NC(=O)[C@H](CCCC)NC(=O)[C@H](CCC(N)=O)NC(=O)[C@H](CCCNC(=N)N)NC(=O)[C@H](CCCNC(=N)N)NC(=O)[C@H](CCCCN)NC(=O)[C@H](CCCCN)NC(=O)[C@H](CCCNC(=N)N)NC(=O)CN)C(=O)N[C@@H](CCCNC(=N)N)C(=O)N[C@@H](CS)C(=O)O | 48 | Non-toxic | 230 | 900 | 
N=C(N)NCCC[C@@H](NC(=O)CNC(=O)CCCCCNC(=O)CCCC[C@@H]1SC[C@@H]2NC(=O)N[C@@H]21)C(=O)N[C@H](CCCCN)C(=O)N[C@H](CCCCN)C(=O)N[C@H](CCCNC(=N)N)C(=O)N[C@H](CCCNC(=N)N)C(=O)N[C@H](CCC(N)=O)C(=O)N[C@H](CCCNC(=N)N)C(=O)N[C@H](CCCNC(=N)N)C(=O)N[C@H](CCCNC(=N)N)C(=O)N[C@H](CS)C(=O)O | 2.1 | Non-toxic |  |  | inhibition at 100 µM (Human alphaherpesvirus 1 [8]): 25%; Activity (Human alphaherpesvirus 1 [9]): 93%
N=C(N)NCCC[C@H](NC(=O)[C@H](CCCNC(=N)N)NC(=O)[C@H](CCCNC(=N)N)NC(=O)[C@H](CCC(N)=O)NC(=O)[C@H](CCCNC(=N)N)NC(=O)[C@H](CCCNC(=N)N)NC(=O)[C@H](CCCCN)NC(=O)[C@H](CCCCN)NC(=O)[C@H](CCCNC(=N)N)NC(=O)CN)C(N)=O | 1 | Non-toxic | > 1200 | > 1200 | EC50 (Human alphaherpesvirus 1 [4]): 0.3 µM
CCCC[C@H](NC(=O)[C@H](CCCC)NC(=O)[C@H](CCC(N)=O)NC(=O)[C@H](CCCNC(=N)N)NC(=O)[C@H](CCCNC(=N)N)NC(=O)[C@H](CCCCN)NC(=O)[C@H](CCCCN)NC(=O)[C@H](CCCNC(=N)N)NC(=O)CNC(=O)CCCCCNC(=O)CCCC[C@@H]1SC[C@@H]2NC(=O)N[C@@H]21)C(=O)N[C@@H](CCCNC(=N)N)C(=O)N[C@@H](CS)C(=O)O | 37 | Non-toxic |  |  | 
CCCC[C@H](NC(=O)[C@H](CCCNC(=N)N)NC(=O)CN)C(=O)N[C@@H](CCCC)C(=O)N[C@@H](CCCNC(=N)N)C(=O)N[C@@H](CCCNC(=N)N)C(=O)N[C@@H](CCC(N)=O)C(=O)N[C@@H](CCCNC(=N)N)C(=O)N[C@@H](CCCNC(=N)N)C(=O)N[C@@H](CCCNC(=N)N)C(=O)N[C@@H](CS)C(N)=O | 9.6 | Non-toxic | 92 | 115 | Activity (Human alphaherpesvirus 1 [10]): Active
N=C(N)NCCC[C@@H](NC(=O)CN)C(=O)N[C@H](CCCCN)C(=O)N[C@H](CCCCN)C(=O)N[C@H](CCCNC(=N)N)C(=O)N[C@H](CCCNC(=N)N)C(=O)N[C@H](CCC(N)=O)C(=O)N[C@H](CCCNC(=N)N)C(=O)N[C@H](CCCNC(=N)N)C(=O)N[C@H](CCCNC(=N)N)C(=O)N[C@H](CS)C(N)=O | 0.9 | Non-toxic | 1.1 | 200 | EC50 (Human alphaherpesvirus 1 [4]): 0.3 µM; EC50 (Human alphaherpesvirus 2 [11]): 2.5 µM; EC50 (Human alphaherpesvirus 2 [12]): 81 µM
N=C(N)NCCC[C@H](NC(=O)CN)C(=O)N[C@@H](CCCCN)C(=O)N[C@@H](CCCCN)C(=O)N[C@@H](CCCNC(=N)N)C(=O)N[C@@H](CCCNC(=N)N)C(=O)N[C@@H](CCC(N)=O)C(=O)N[C@@H](CCCNC(=N)N)C(=O)N[C@@H](CCCNC(=N)N)C(=O)N[C@@H](CCCNC(=N)N)C(=O)N[C@@H](CS)C(N)=O | 0.9 | Non-toxic | 3.9 | 390 | 
N=C(N)NCCC[C@@H](NC(=O)CN)C(=O)N[C@H](CCCCN)C(=O)N[C@H](CCCCN)C(=O)N[C@H](CCCNC(=N)N)C(=O)N[C@H](CCCNC(=N)N)C(=O)N[C@H](CCC(N)=O)C(=O)N[C@H](CCCNC(=N)N)C(=O)N[C@H](CCCNC(=N)N)C(=O)N[C@H](CCCNC(=N)N)C(=O)N[C@H](CS)C(=O)O | 2.5 | Non-toxic | 5.4 | 150 | Activity (Human alphaherpesvirus 1 [13]): Active; EC50 (Human alphaherpesvirus 2 [11]): 1.3 µM; EC50 (Human alphaherpesvirus 2 [14]): 7.7 µM
